Screening results from PubChem BioAssay.
The list is not random: actives were taken first. Their share in the collection is about 1.7%.
SR-BI uptake up: enhances SR-BI lipid uptake from DiI-HDL. CHO ldlA[mSR-BI] cells, DiI-HDL uptake fluorescence, 3 h; 100 = double the neutral-control signal. activation, % at 12.5 µM. actives 0.096% (n = 320,000);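 active = mean replicate activation of at least 60% and every replicate at or above 60%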;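 note: 0% = median plate neutral-control signal and 100% = twice that signal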
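Material: SR-BI-overexpressing, LDLR-lacking CHO cells | Dosing: Single compound concentration, delivered by pin transfer | Probe or stimulus: Labelled HDL, 10 µg/mL | Signal: Bottom-read cell fluorescence after medium removal, ex 550/em 595 nm | Schedule: 3 h, 37 °C | Evaluation: HDL uptake via cellular fluorescence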
SR-BI DiI inh: mouse SR-BI HDL lipid transfer inhibition | Q61009 | ldlA[mSR-BI] CHO cells, DiI-HDL uptake fluorescence, 3 h | inhibition, % at 12.5 µM | actives 0.96% (n = 320,000) | AID 488896;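 active = mean replicate inhibition of at least 70% and a set share of replicates each scoring 70 or more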;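 note: 0% = median of neutral control wells and 100% = median of positive control wells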
Target sequence (Q61009 whole entry, looked up): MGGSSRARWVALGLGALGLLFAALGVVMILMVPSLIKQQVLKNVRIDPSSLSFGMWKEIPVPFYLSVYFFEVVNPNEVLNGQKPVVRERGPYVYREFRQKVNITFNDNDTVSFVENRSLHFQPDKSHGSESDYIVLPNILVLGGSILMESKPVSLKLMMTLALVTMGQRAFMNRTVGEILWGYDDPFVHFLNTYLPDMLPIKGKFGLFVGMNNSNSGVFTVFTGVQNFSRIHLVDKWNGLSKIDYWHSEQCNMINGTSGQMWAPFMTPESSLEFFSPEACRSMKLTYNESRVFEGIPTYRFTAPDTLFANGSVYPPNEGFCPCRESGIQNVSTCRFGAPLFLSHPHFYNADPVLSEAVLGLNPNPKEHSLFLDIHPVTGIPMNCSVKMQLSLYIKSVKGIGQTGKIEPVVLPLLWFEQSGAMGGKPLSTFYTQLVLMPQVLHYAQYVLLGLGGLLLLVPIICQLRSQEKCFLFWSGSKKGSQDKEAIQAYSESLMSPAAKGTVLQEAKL
Statin myotox sup: suppressors of simvastatin-induced myotoxicity in C2C12 myotubes. actives 0.78% (n = 330,000). rescue of ATP level, % at 7.49 µM. AID 602340. ATP luminescence, 48 h; scaled: DMSO 0, geranylgeraniol control 100;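 active = mean ATP rescue above about 67%, or every replicate alone reaching that limit, limit read from the data, passing the limit was not always enough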;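 note: myotubes were challenged with 10 µM simvastatin during compound exposure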
Vif inh: inhibitors of HIV Vif | AID 602346 | inhibition, % at 7.49 µM | HEK293T cells, Vif self-association by quenched fluorescence, imaging, 24 h | actives 0.35% (n = 340,000); in the data active = inhibition above about 50%, passing the limit was not always enough
An asterisk follows results filed as active; · = no result shown.

SMILES | SR-BI uptake up | SR-BI DiI inh | Statin myotox sup | Vif inh
CCC(=O)N1C[C@@H](C)[C@H](OC)CN(C)C(=O)c2cc(NC(=O)c3cnccn3)ccc2OC[C@@H]1C | · | · | 4 | ·
CC(C)COc1cccc(-c2cc(C(=O)N/N=C/c3ccncc3)c3ccccc3n2)c1 | -79 | 79* | -19 | -8
O=C(CN1CCCC1)Nc1cc(C(F)(F)F)ccc1Cl | 17 | -17 | · | 0
COc1ccc(S(=O)(=O)N2CCN(c3ccccc3OC)CC2)cc1 | 19 | -19 | -5 | -2
CCC1=C(CC2NCCc3ccccc32)CC2c3cc(OC)c(OC)cc3CCN2C1 (configuration not stated) | -10 | 10 | · | -9
Cc1ccccc1S(=O)(=O)Nc1ccc2c(c1)C(=O)N(C)[C@H]1CC[C@H](CC(=O)O)O[C@@H]1CO2 | · | · | -16 | ·
Cc1nnc2ccc(-c3ccc(NS(=O)(=O)c4ccc(F)cc4F)cc3)nn12 | 18 | -18 | -17 | 71*
CCOC(=O)c1sc2nc(SC)nc(-c3ccc(Cl)cc3)c2c1N | -87 | 87* | · | 1
COc1ccc(-c2nnc(SCC(=O)Nc3cccc(Cl)c3)o2)cc1 | -5 | 5 | -20 | -14
CN(C)c1ccc(C(=O)Nc2nc3c(s2)CCCC3)cc1 | -84 | 84* | -59 | -13
CCOC(=O)c1c(C)sc2c1N(C(=O)CN(CC)CC)c1cc(Cl)ccc1S2 | 10 | -10 | 115* | -2
O=C1c2ccccc2C(=O)N1CCc1nc2ccccc2c(=O)n1CCCn1ccnc1 | 5 | -5 | 95* | -2
Oc1ccccc1C=NNc1nc2ccccc2s1 | -101 | 101* | 6 | -21
C[C@@H]1CN([C@@H](C)CO)C(=O)c2cccc(NS(=O)(=O)c3ccccc3)c2O[C@@H]1CN(C)Cc1ccc(Oc2ccccc2)cc1 | · | · | 10 | ·
O=C(N/N=C/c1cn(-c2ccccc2)nc1-c1ccc(F)cc1)c1ccc2c(c1)OCO2 | -74 | 74* | · | -5
CCn1c(CN2c3ccccc3Sc3ccccc32)n[nH]c1=S | 16 | -16 | 86* | 2
CCc1noc(N)c1C(=O)Nc1ccc(F)c(Cl)c1 | · | · | 0 | 1
O=C(c1ccc(F)cc1)N1CCCCN2[C@@H](CO)[C@H](c3ccc(/C=C/c4ccccc4)cc3)[C@@H]2C1 | · | · | 18 | ·
CC=Cc1ccc2n(c1=O)C[C@H]1[C@H](CO)[C@@H](C(=O)NCC3CC3)[C@@H]2N1CCC (mixture of isomers) | · | · | -2 | ·
Nc1nn(S(=O)(=O)c2cccc3nsnc23)cc1-c1ccc(Br)cc1 | -16 | 16 | 95* | -6
Cc1cc(NC(=O)c2ccccc2)c(Cl)cc1N | -10 | 10 | 6 | 116*
O=C(CN1C(=O)CCC1=O)NCC12CC3CC(CC(C3)C1)C2 | -3 | 3 | 96* | 14
Cc1cccc(C)c1-n1c(C)cc(/C=N\Nc2ccc([N+](=O)[O-])cn2)c1C | -80 | 80* | 163* | -5
O=C(N[C@@H]1CC[C@H](CCn2cc(Cc3ccccc3)nn2)O[C@H]1CO)c1ccccn1 | · | · | 5 | ·
C[C@@H]1CN([C@H](C)CO)C(=O)c2cc(NS(C)(=O)=O)ccc2O[C@@H](C)CCCCO[C@H]1CN(C)S(=O)(=O)c1ccc(F)cc1 | · | · | 44 | ·
SMILES | SR-BI uptake up | SR-BI DiI inh | Statin myotox sup | Vif inh
O=C(N/N=C/c1ccc(O)c2ncccc12)c1cccc(Br)c1 | -72 | 72* | · | 21
COc1cccc(/C=N/NC(=O)c2cc(-c3ccccn3)nc3ccccc23)c1O | -103 | 103* | 21 | 11
CC(C)CC1Nc2ccc(C(=O)NCCCN3CCOCC3)cc2NC1=O (configuration not stated) | 7 | -7 | -4 | 15
CO[C@H]1CN(C)C(=O)c2cc(NS(=O)(=O)c3ccc(Oc4ccccc4)cc3)ccc2OC[C@@H](C)NC[C@@H]1C | · | · | 5 | ·
CCN(C[C@H]1[C@H](c2ccc(C3=CCCC3)cc2)[C@@H](CO)N1C(C)=O)C(C)=O | · | · | 11 | ·
Cc1cc(C(=O)COC(=O)c2ccc(O)cc2)c(C)n1CCc1ccc(F)cc1 | -74 | 74* | 9 | 2
O=C(Nc1ccc(F)c(F)c1)C1CCCN(S(=O)(=O)c2cnc[nH]2)C1 (configuration not stated) | 5 | -5 | 97* | -1
CSc1ncccc1C(=O)OCC(=O)NC(C)(C)C | 31 | -31 | 8 | 52*
